Measurements as given in ChEMBL document CHEMBL3779825, “Design, Synthesis, and Structural Optimization of Lycorine-Derived Phenanthridine Derivatives as Wnt/β-Catenin Signaling Pathway Agonists” (J Nat Prod, 2016).
Active and inactive are the calls of the source. The rule behind the calls is not given here.

Experiments:
Type in all cases: cell-based
[1] = Activation of Wnt/beta-catenin signaling pathway in HEK293T cells in presence of Wnt3a-conditioned medium incubated for 6 hrs by luciferase reporter gene assay; settings: Homo sapiens; HEK-293T
Outline: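 HEK293T cells were grown in DMEM with 10% heat-inactivated FBS at 37 °C in 5% CO2. Cells were seeded in 24-well plates and lipofected with 250 ng total plasmid per well: 20 ng TOPFlash, 25 ng EGFP-C1, and LacZ plasmid as filler. Luciferase luminescence was normalized to lysate GFP fluorescence. The value reported is the concentration doubling Wnt activation.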

[2] = Activation of Wnt/beta-catenin signaling pathway in HEK293T cells assessed as increase in Axin-2 expression at 5 to 20 uM in presence of Wnt3a-conditioned medium incubated for 6 hrs by quantitative real time PCR analysis; settings: Homo sapiens, HEK-293T
Outline: (§1)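 HEK293T cells were grown in DMEM with 10% (v/v) heat-inactivated FBS at 37 °C in 5% CO2/95% air. Cells were exposed to compound together with control medium or Wnt3a-conditioned medium for 6 h.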

[3] = Activation of Wnt/beta-catenin signaling pathway in HEK293T cells assessed as increase in NKD1 expression at 5 to 20 uM in presence of Wnt3a-conditioned medium incubated for 6 hrs by quantitative real time PCR analysis; settings: Homo sapiens, HEK-293T; outline: as §1
[4] = Activation of Wnt/beta-catenin signaling pathway in HEK293T cells preincubated for 1 hr followed by Wnt3a stimulation and subsequent addition of compound measured after 6 hrs by luciferase reporter gene assay; settings: Homo sapiens; HEK-293T

For `C#CCOc1cc2c(cc1OCC#C)-c1cccc(CC)c1N(C)C2`, the CD [1] was 5 µM.
For `O=C(O)CCCC[C@@H]1SC[C@@H]2NC(=O)N[C@@H]21`, the Activity [1] was “inactive”.
For `CCc1cccc2c1N(C)Cc1cc(OCc3cn(CCNC(C)=O)nn3)c(OCc3cn(CCNC(C)=O)nn3)cc1-2`, the Activity [2] was “Active”, the Activity [3] was “Active” and the CD [1] was 2.5 µM.
For `C=Cc1cccc2c1N(C)Cc1cc(O)c(O)cc1-2`, the CD [1] was 10 µM.
For `[N-]=[N+]=NCCNC(=O)CCCC[C@@H]1SC[C@@H]2NC(=O)N[C@@H]21`, the Activity [1] was “inactive”.
With `C=Cc1cccc2c1N(C)Cc1cc3c(cc1-2)OCO3` the CD [1] was “inactive”.
`CCc1cccc2c1N(C)Cc1cc(OC)c(OC)cc1-2` showed a CD [1] of 2.5 µM.
In the case of `CCc1cccc2c1N(C)Cc1cc(O)c(O)cc1-2`, the CD [1] is reported as 5 µM.
In the case of `CCc1cccc2c1N(C)Cc1cc(OCc3cn(CCNC(=O)CCCC[C@@H]4SC[C@@H]5NC(=O)N[C@@H]54)nn3)c(OCc3cn(CCNC(=O)CCCC[C@@H]4SC[C@@H]5NC(=O)N[C@@H]54)nn3)cc1-2`, the CD [4] is reported as 0.325 µM.
For `CCc1cccc2c1N(C)Cc1cc(OCc3cc(OC)cc(OC)c3)c(OCc3cc(OC)cc(OC)c3)cc1-2`, the CD [1] was “inactive”.
With `CCc1cccc2c1N(C)Cc1cc(OCc3cn(CCN)nn3)c(OCc3cn(CCN)nn3)cc1-2` the Activity [2] was “Active”, the Activity [3] was “Active” and the CD [1] was 1.25 µM.
With `NCCn1cc(COc2cccc(OCc3cn(CCN)nn3)c2)nn1` the Activity [1] was “Active”.
With `CCc1cccc2c1N(C)Cc1cc(OCc3ccc(-c4ccccc4C(=O)OC)cc3)c(OCc3ccc(-c4ccccc4C(=O)OC)cc3)cc1-2` the Activity [2] was “inactive”, the Activity [3] was “inactive” and the CD [1] was “inactive”.
In the case of `CCc1cccc2c1N(C)Cc1cc(OCc3cc(C)n(C)n3)c(OCc3cc(C)n(C)n3)cc1-2`, the CD [1] is reported as “inactive”.
Compound `CCc1cccc2c1N(C)Cc1cc3c(cc1-2)OCO3` has a CD [1] of 5 µM.
For `CCc1cccc2c1N(C)Cc1cc(OCc3cc(C)nn3C)c(OCc3cc(C)nn3C)cc1-2`, the CD [1] was “inactive”.
With `C=Cc1cccc2c1N(C)Cc1cc(OCC)c(OCC)cc1-2` the CD [1] was “inactive”.
For `NCCn1cc(COc2ccccc2OCc2cn(CCN)nn2)nn1`, the Activity [1] was “Active”.
In the case of `CCOc1cc2c(cc1OCC)-c1cccc(CC)c1N(C)C2`, the CD [1] is reported as 5 µM.
In the case of `O=C1N[C@H]2[C@H](CS[C@H]2CCCCC(=O)ON2C(=O)CCC2=O)N1`, the Activity [1] is reported as “inactive”.
For `CCc1cccc2c1N(C)Cc1cc(OCc3cc4cc(Cl)ccc4s3)c(OCc3cc4cc(Cl)ccc4s3)cc1-2`, the Activity [2] was “inactive”, the Activity [3] was “inactive” and the CD [1] was “inactive”.
In the case of `CCc1cccc2c1N(C)Cc1cc(OCc3ccc(-n4cccn4)cn3)c(OCc3ccc(-n4cccn4)cn3)cc1-2`, the CD [1] is reported as “inactive”.
